In PMC9827987 (Chemmedchem, 2022) one finds IC50 and Ki data, which are given here for 23 compounds.

Where two headings read alike, the source gives them in different places.

The test system of test [1] is P. falciparum V1/S (QM PfDHFR). Nature of the test: In vitro antimalarial activity, 3H-hypoxanthine incorporation, V1S. The class given is cell-based. Conditions: Plasmodium falciparum, read-out: IC50 PfV1S. In short, it runs like this:
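P. falciparum V1/S (quadruple-mutant PfDHFR, chloroquine-resistant) grown in human erythrocytes at 37 °C under 3% CO2. Medium was RPMI 1640 with 25 mM HEPES, 0.2% NaHCO3, 40 µg/mL gentamicin and 8% human serum. Activity was measured by ³H-hypoxanthine incorporation.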

The test system of test [2] is P. falciparum TM4/8.2 (wild type PfDHFR). Nature of the test: In vitro antimalarial activity, 3H-hypoxanthine incorporation, TM4/8.2. It is filed as cell-based. The conditions noted are these: Plasmodium falciparum.
The test system of a further test is KB cells. Put plainly: Cytotoxicity, sulforhodamine B staining, KB. It is filed as cell-based. The conditions noted are these: Homo sapiens, read-out: IC50 KB.
The target of the next test is PfDHFR-QM (Plasmodium falciparum, UniProt P13922, I164L/N51I). Nature of the test: DHFR enzyme inhibition assay, quadruple mutant. The class given is biochemical.
Another test addresses PfDHFR-WT (Plasmodium falciparum, UniProt P13922, N108S/R59C). Put plainly: DHFR enzyme inhibition assay, wild type. The class given is biochemical.
A further test addresses T1, HsDHFR (Homo sapiens, UniProt P00374).
T1 sequence (P00374 1-187): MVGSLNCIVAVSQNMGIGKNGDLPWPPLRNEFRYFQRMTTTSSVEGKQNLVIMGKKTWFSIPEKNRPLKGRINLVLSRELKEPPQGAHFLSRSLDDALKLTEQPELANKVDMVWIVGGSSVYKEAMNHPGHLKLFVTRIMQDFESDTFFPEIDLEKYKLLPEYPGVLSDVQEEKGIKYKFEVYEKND
Put plainly: biochemical.

[3] abbreviates: read-out: IC50 PfTM4/8.2, WT P. falciparum, drug sensitive strain.

Take `COc1ccccc1CCNCc1c(N)nc(N)nc1-c1ccccc1` [7 a, 6‐Phenyl‐5‐{[(2‐methoxyphenethyl)amino]methyl}pyrimidine‐2,4‐diamine]: the IC50 in test [1] is 54 ± 2 µM; in test [2] (read-out: IC50 PfTM4/8.2), 27 ± 3 µM; with KB cells, greater than 100 µM. In addition, the results for the Ki at PfDHFR-QM, at PfDHFR-WT and at HsDHFR were 0.208 ± 0.003 µM, 0.243 ± 0.021 µM and greater than 500 µM, respectively.
As to `COc1cccc(CCNCc2c(N)nc(N)nc2-c2ccccc2)c1` [7 b, 6‐Phenyl‐5‐{[(3‐methoxyphenethyl)amino]methyl}pyrimidine‐2,4‐diamine], the figures for the IC50 (in test [1]; in test [2] (read-out: IC50 PfTM4/8.2); with KB cells) were 48 ± 1 µM, 27 ± 4 µM and greater than 100 µM, respectively. The Ki (usually the dissociation constant of the complex between target and ligand, obtained from inhibition or displacement) on PfDHFR-QM is 0.074 ± 0.001 µM; at PfDHFR-WT, 0.107 ± 0.003 µM; on HsDHFR, greater than 500 µM.
As for `COc1ccc(CCNCc2c(N)nc(N)nc2-c2ccccc2)cc1` [7 c, 6‐Phenyl‐5‐{[(4‐methoxyphenethyl)amino]methyl}pyrimidine‐2,4‐diamine], the IC50 was 34 ± 2 µM in test [1], 28 ± 5 µM in test [2] (read-out: IC50 PfTM4/8.2) and greater than 100 µM in the test with KB cells. Also, the Ki is 0.069 ± 0.005 µM at PfDHFR-QM, 0.086 ± 0.013 µM on PfDHFR-WT and greater than 500 µM on HsDHFR.
On to `COc1ccccc1CCNCc1c(N)nc(N)nc1C1CC1` [7 d, 6‐Cyclopropyl‐5‐{[(2‐methoxyphenethyl)amino]methyl}pyrimidine‐2,4‐diamine], for which the IC50 is 35 ± 4 µM in test [1], 25 ± 1 µM in test [2] (setting [3]) and greater than 100 µM with KB cells. Further, the results for the inhibition constant (Ki) at PfDHFR-QM, on PfDHFR-WT and on HsDHFR were 0.031 ± 0.002 µM, 0.015 ± 0.001 µM and 1.59 ± 0.029 µM, respectively.
On to `COc1cccc(CCNCc2c(N)nc(N)nc2C2CC2)c1` [7 e, 6‐Cyclopropyl‐5‐{[(3‐methoxyphenethyl)amino]methyl}pyrimidine‐2,4‐diamine], for which the IC50 in test [1] stood at 13 ± 1 µM; in test [2] (setting [3]), 4.2 ± 0.2 µM; in the test with KB cells it was 74 ± 4 µM. Besides, the Ki was 0.026 ± 0.0005 µM at PfDHFR-QM, 0.0044 ± 0.0002 µM on PfDHFR-WT and 1.04 ± 0.034 µM on HsDHFR.
Consider `COc1ccc(CCNCc2c(N)nc(N)nc2C2CC2)cc1` [7 f, 6‐Cyclopropyl‐5‐{[(4‐methoxyphenethyl)amino]methyl}pyrimidine‐2,4‐diamine], for which the IC50 in test [1] worked out at 15 ± 3 µM; in test [2] (setting [3]) it was 3.5 ± 0.2 µM; with KB cells, 72 ± 1 µM. In addition, the figures for the Ki on PfDHFR-QM, on PfDHFR-WT and at HsDHFR were 0.029 ± 0.0006 µM, 0.0035 ± 0.0004 µM and 0.647 ± 0.006 µM, respectively.
On to `Nc1nc(N)c(CNCCc2ccccc2F)c(C2CC2)n1` [7 g, 6‐Cyclopropyl‐5‐{[(2‐fluorophenethyl)amino]methyl}pyrimidine‐2,4‐diamine], for which the IC50 in test [1] is 25 ± 2 µM; in test [2] (setting [3]) it was 12 ± 5 µM; in the test with KB cells, greater than 100 µM. The Ki at PfDHFR-QM was 0.031 ± 0.002 µM; on PfDHFR-WT, 0.0082 ± 0.0003 µM; at HsDHFR, 0.205 ± 0.001 µM.
Take `Nc1nc(N)c(CNCCc2cccc(F)c2)c(C2CC2)n1` [7 h, 6‐Cyclopropyl‐5‐{[(3‐fluorophenethyl)amino]methyl}pyrimidine‐2,4‐diamine]: the IC50 in test [1] is 20 ± 2 µM; in test [2] (setting [3]), 4.2 ± 0.3 µM; with KB cells it was greater than 100 µM. Further, the inhibitory constant (Ki) at PfDHFR-QM was 0.026 ± 0.002 µM; at PfDHFR-WT, 0.01 ± 0.0003 µM; at HsDHFR, 0.458 ± 0.031 µM.
Regarding `Nc1nc(N)c(CNCCc2ccc(F)cc2)c(C2CC2)n1` [7 i, 6‐Cyclopropyl‐5‐{[(4‐fluorophenethyl)amino]methyl}pyrimidine‐2,4‐diamine], the figures for the IC50 (in test [1]; in test [2] (setting [3]); in the test with KB cells) were 48 ± 5 µM, 23 ± 3 µM and greater than 100 µM, respectively. Moreover, the inhibition constant (Ki) turned out to be 0.035 ± 0.002 µM on PfDHFR-QM, 0.0057 ± 0.0005 µM at PfDHFR-WT and 0.212 ± 0.012 µM on HsDHFR.
Regarding `Nc1nc(N)c(CNCCc2ccccc2Cl)c(C2CC2)n1` [7 j, 6‐Cyclopropyl‐5‐{[(2‐chlorophenethyl)amino]methyl}pyrimidine‐2,4‐diamine], the IC50 in test [1] is 17 ± 3 µM; in test [2] (setting [3]), 0.4 ± 0.01 µM; in the test with KB cells, 83 ± 7 µM. The inhibition constant Ki worked out at 0.023 ± 0.0006 µM at PfDHFR-QM, 0.0093 ± 0.0005 µM on PfDHFR-WT and 0.304 ± 0.016 µM at HsDHFR.
On to `Nc1nc(N)c(CNCCc2cccc(Cl)c2)c(C2CC2)n1` [7 k, 6‐Cyclopropyl‐5‐{[(3‐chlorophenethyl)amino]methyl}pyrimidine‐2,4‐diamine], for which the IC50 is 14 ± 4 µM in test [1], 4.2 ± 0.9 µM in test [2] (setting [3]) and 82 ± 13 µM with KB cells. The inhibition constant Ki was determined as 0.02 ± 0.0009 µM on PfDHFR-QM, 0.0025 ± 0.0001 µM on PfDHFR-WT and 0.345 ± 0.007 µM at HsDHFR.
With `Nc1nc(N)c(CNCCc2ccc(Cl)cc2)c(C2CC2)n1` [7 l, 6‐Cyclopropyl‐5‐{[(4‐chlorophenethyl)amino]methyl}pyrimidine‐2,4‐diamine], the IC50 in test [1] is 18 ± 3 µM; in test [2] (setting [3]), 5 ± 0.6 µM; with KB cells, 70 ± 0.5 µM. In addition, the values for the Ki on PfDHFR-QM, on PfDHFR-WT and at HsDHFR were 0.027 ± 0.0001 µM, 0.0025 ± 0.0002 µM and 0.142 ± 0.006 µM, respectively.
On to `Nc1nc(N)c(CNCCc2ccc(Cl)cc2Cl)c(C2CC2)n1` [7 m, 6‐Cyclopropyl‐5‐{[(2,4‐dichlorophenethyl)amino]methyl}pyrimidine‐2,4‐diamine], for which the IC50 in test [1] is 6.3 ± 1.2 µM; in test [2] (setting [3]), 3.6 ± 0.2 µM; in the test with KB cells, 66 ± 2 µM. Besides, the inhibition constant Ki on PfDHFR-WT amounted to 0.002 ± 3e-05 µM; on HsDHFR, 0.131 ± 0.005 µM.
Turning to `Nc1nc(N)c(CNCCc2ccc(Cl)c(Cl)c2)c(C2CC2)n1` [7 n, 6‐Cyclopropyl‐5‐{[(3,4‐dichlorophenethyl)amino]methyl}pyrimidine‐2,4‐diamine], the IC50 worked out at 4.4 ± 0.1 µM in test [1], 3.3 ± 0.1 µM in test [2] (setting [3]) and 23 ± 0.5 µM in the test on KB cells. The inhibition constant Ki on PfDHFR-QM was 0.013 ± 4e-05 µM; at PfDHFR-WT it was 0.0013 ± 6e-05 µM; at HsDHFR, 0.202 ± 0.006 µM.
As for `COc1ccccc1CCNCc1c(N)nc(N)nc1C1CCCCC1` [7 o, 6‐Cyclohexyl‐5‐{[(2‐methoxyphenethyl)amino]methyl}pyrimidine‐2,4‐diamine], the values for the IC50 (in test [1]; in test [2] (read-out: IC50 PfTM4/8.2); in the test with KB cells) were 9.4 ± 1.9 µM, 3.7 ± 0.3 µM and 22 ± 0.3 µM, respectively. Also, the results for the Ki at PfDHFR-QM, at PfDHFR-WT and on HsDHFR were 0.126 ± 0.009 µM, 0.128 ± 0.009 µM and greater than 500 µM, respectively.
With `COc1cccc(CCNCc2c(N)nc(N)nc2C2CCCCC2)c1` [7 p, 6‐Cyclohexyl‐5‐{[(3‐methoxyphenethyl)amino]methyl}pyrimidine‐2,4‐diamine], the IC50 in test [1] amounted to 4.1 ± 0.3 µM; in test [2] (read-out: IC50 PfTM4/8.2), 3.5 ± 0.2 µM; in the test with KB cells it was 23 ± 0.3 µM. The figures for the Ki at PfDHFR-QM, on PfDHFR-WT and on HsDHFR were 0.056 ± 0.002 µM, 0.031 ± 0.005 µM and greater than 500 µM, respectively.
Regarding `COc1ccc(CCNCc2c(N)nc(N)nc2C2CCCCC2)cc1` [7 q, 6‐Cyclohexyl‐5‐{[(4‐methoxyphenethyl)amino]methyl}pyrimidine‐2,4‐diamine], the IC50 in test [1] came to 3.7 ± 0.2 µM; in test [2] (read-out: IC50 PfTM4/8.2), 1.8 ± 0.1 µM; in the test on KB cells, 23 ± 0.2 µM. In addition, the inhibition constant Ki is 0.055 ± 0.002 µM at PfDHFR-QM, 0.032 ± 0.001 µM on PfDHFR-WT and greater than 500 µM on HsDHFR.
For `Nc1nc(N)c(CNCCc2ccccc2F)c(C2CCCCC2)n1` [7 r, 6‐Cyclohexyl‐5‐{[(2‐fluorophenethyl)amino]methyl}pyrimidine‐2,4‐diamine], the IC50 was 16 ± 2 µM in test [1], 4.1 ± 0.7 µM in test [2] (read-out: IC50 PfTM4/8.2) and 48 ± 14 µM in the test on KB cells. Besides, the inhibition constant Ki at PfDHFR-QM was 0.083 ± 0.001 µM; at PfDHFR-WT, 0.061 ± 0.0015 µM; on HsDHFR, greater than 500 µM.
Turning to `Nc1nc(N)c(CNCCc2cccc(F)c2)c(C2CCCCC2)n1` [7 s, 6‐Cyclohexyl‐5‐{[(3‐fluorophenethyl)amino]methyl}pyrimidine‐2,4‐diamine], the figures for the IC50 (in test [1]; in test [2] (read-out: IC50 PfTM4/8.2); with KB cells) were 11 ± 2 µM, 3 ± 0.4 µM and 62 ± 3 µM, respectively. The inhibition constant Ki was 0.074 ± 0.002 µM on PfDHFR-QM, 0.076 ± 0.005 µM on PfDHFR-WT and greater than 500 µM at HsDHFR.
Consider `Nc1nc(N)c(CNCCc2ccc(F)cc2)c(C2CCCCC2)n1` [7 t, 6‐Cyclohexyl‐5‐{[(4‐fluorophenethyl)amino]methyl}pyrimidine‐2,4‐diamine], for which the IC50 stood at 7 ± 2 µM in test [1], 2.2 ± 0.1 µM in test [2] (read-out: IC50 PfTM4/8.2) and 56 ± 5 µM with KB cells. Further, the inhibition constant Ki at PfDHFR-QM is 0.136 ± 0.007 µM; on PfDHFR-WT it was 0.08 ± 0.009 µM; on HsDHFR, greater than 250 µM.
Consider `Nc1nc(N)c(CNCCc2ccc(Cl)cc2)c(C2CCCCC2)n1` [7 w, 6‐Cyclohexyl‐5‐{[(4‐chlorophenethyl)amino]methyl}pyrimidine‐2,4‐diamine], for which the values for the IC50 (in test [1]; in test [2] (read-out: IC50 PfTM4/8.2); in the test with KB cells) were 4.5 ± 0.3 µM, 3.1 ± 0.2 µM and 23 ± 0.2 µM, respectively. Also, the inhibitory constant (Ki) at PfDHFR-QM is 0.06 ± 0.001 µM; at HsDHFR it was greater than 500 µM.
For `CC1(C)N=C(N)N=C(N)N1c1ccc(Cl)cc1` [CYC, cycloguanil, reference compound], the IC50 in test [1] is 92 ± 6 µM; in test [2] (read-out: IC50 PfTM4/8.2), 0.03 ± 0.005 µM; in the test on KB cells, greater than 100 µM. On PfDHFR-QM, this compound came in with a Ki of 0.42 ± 0.13 µM.
As to `CCc1nc(N)nc(N)c1-c1ccc(Cl)cc1` [PYR, pyrimethamine, reference compound], the IC50 in test [1] is greater than 100 µM; in test [2] (read-out: IC50 PfTM4/8.2), 0.05 ± 0.007 µM; in test [2] (setting [3]), 0.053 µM; in the test on KB cells, 60 ± 26 µM.
